Each structure is given as a SMILES string. Activity calls are given as the source filed them. The rule behind the calls is not given here.

The values that follow come from ChEMBL document CHEMBL4052610, “Evaluation of Dual 5-Lipoxygenase/Microsomal Prostaglandin E2 Synthase-1 Inhibitory Effect of Natural and Synthetic Acronychia-Type Isoprenylated Acetophenones” (J Nat Prod, 2017).

Data set [1] addresses T1, Polyunsaturated fatty acid 5-lipoxygenase (Homo sapiens, UniProt P09917).
T1 sequence (P09917 whole entry): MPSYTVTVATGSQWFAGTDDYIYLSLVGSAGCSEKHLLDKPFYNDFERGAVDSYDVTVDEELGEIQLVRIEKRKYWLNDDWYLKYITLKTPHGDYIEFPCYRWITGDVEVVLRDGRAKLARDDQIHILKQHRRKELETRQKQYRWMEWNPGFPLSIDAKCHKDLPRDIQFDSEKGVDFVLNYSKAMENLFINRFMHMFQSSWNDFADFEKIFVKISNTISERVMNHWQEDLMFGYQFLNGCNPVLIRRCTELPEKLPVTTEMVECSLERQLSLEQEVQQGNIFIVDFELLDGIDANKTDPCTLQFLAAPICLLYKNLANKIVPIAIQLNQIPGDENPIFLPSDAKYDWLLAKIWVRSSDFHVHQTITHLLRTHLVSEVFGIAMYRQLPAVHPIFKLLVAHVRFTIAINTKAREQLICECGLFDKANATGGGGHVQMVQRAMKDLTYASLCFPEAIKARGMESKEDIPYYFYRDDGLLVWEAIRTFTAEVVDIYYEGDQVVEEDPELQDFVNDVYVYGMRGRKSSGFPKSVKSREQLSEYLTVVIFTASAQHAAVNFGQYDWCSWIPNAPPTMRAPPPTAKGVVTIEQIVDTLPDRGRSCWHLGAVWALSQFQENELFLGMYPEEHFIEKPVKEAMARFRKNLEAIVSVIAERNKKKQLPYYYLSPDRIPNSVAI
Kind of data set: Inhibition of human recombinant 5-LO expressed in Escherichia coli MV1190 using arachidonic acid as substrate preincubated for 10 mins followed by substrate addition measured after 10 mins by RP-HPLC analysis. The gist of the method: (§1)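 Human 5-LO expressed in E. coli MV1190, partially purified on ATP-agarose, diluted in PBS with 1 mM EDTA and 1 mM ATP. Held 10 min at 4 °C with compound, warmed 30 s to 37 °C, started with 2 mM CaCl2 plus 20 μM AA. Run 10 min at 37 °C, stopped with methanol. LTB4 trans-isomers and 5-H(p)ETE measured by RP-HPLC. IC50 from 4–5 concentrations; n = 3–4.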

Data set [2] addresses T1, Polyunsaturated fatty acid 5-lipoxygenase. Kind of data set: Inhibition of 5-LO in human peripheral blood neutrophils using arachidonic acid as substrate preincubated for 15 mins followed by substrate addition measured after 10 mins in presence of Ca2+ ionophore A23187 by RP-HPLC analysis.
The next data set has as its target T2, Prostaglandin E synthase (Homo sapiens, UniProt O14684).
T2 sequence (O14684 whole entry): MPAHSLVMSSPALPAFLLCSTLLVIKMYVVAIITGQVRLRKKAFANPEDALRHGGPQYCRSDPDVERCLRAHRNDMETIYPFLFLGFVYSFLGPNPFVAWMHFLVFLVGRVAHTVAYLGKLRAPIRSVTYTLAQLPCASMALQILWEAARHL
Kind of data set: Inhibition of human A549 cell microsomal membrane-derived mPGES-1 assessed as reduction in conversion of PGH2 to PGE2 preincubated for 15 mins followed by PGH2 addition measured after 1 min by RP-HPLC analysis. It counts as cell-based.

A further data set concerns Neutrophil. Description: Cytotoxicity against human neutrophils assessed as reduction in cell viability up to 10 uM up to 30 mins by light microscopic and trypan blue exclusion assay. It counts as cell-based. Conditions: 0.5 h. Summed up:
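Isolated human blood neutrophils (dextran sedimentation, Nycoprep, hypotonic lysis) in PBS pH 7.4 with 1 mg/mL glucose and 1 mM CaCl2. Compounds tested up to 10 μM for 30 min. Viability scored by light microscopy with trypan blue exclusion.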

For data set [3], the target named is T3, Polyunsaturated fatty acid 5-lipoxygenase (Homo sapiens) (UniProt P09917).
T3 sequence (whole entry): T1 sequence (P09917 whole entry)
Kind of data set: Inhibition of human recombinant 5-LO expressed in Escherichia coli MV1190 assessed as residual activity at 10 uM using arachidonic acid as substrate preincubated for 10 mins followed by substrate addition measured after 10 mins by RP-HPLC analysis relative to control. Summed up:
as §1

Data set [4] has as its system Mus musculus. Kind of data set: Anti inflammatory activity in CD-1 mouse assessed as reduction in zymosan-induced LTC4 by measuring LTC4 level in peritoneal exudates at 10 mg/kg, ip preincubated for 30 mins followed by zymosan addition measured after 30 mins by enzyme immunoassay (reference value: 92.2 +/- 12.8 ng/ml). It counts as functional.
In data set [5] the target is T3, Polyunsaturated fatty acid 5-lipoxygenase (Homo sapiens). Description: Competitive inhibition of human recombinant 5-LO expressed in Escherichia coli MV1190 using different concentration of arachidonic acid as substrate preincubated for 15 mins followed by substrate addition measured after 10 mins by RP-HPLC analysis. Conditions: in the assay text read “preincubated for 10 mins” for “preincubated for 15 mins”. Summed up: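 Semipurified recombinant human 5-LO assayed in the cell-free format with CaCl2 and varying AA concentrations, products measured by RP-HPLC. Representative experiment of three independent runs.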

Data set [6] concerns Mus musculus. Kind of data set: Anti inflammatory activity in CD-1 mouse assessed as reduction in zymosan-induced PGE2 by measuring PGE2 level in peritoneal exudates at 10 mg/kg, ip preincubated for 30 mins followed by zymosan addition measured after 30 mins by enzyme immunoassay (reference value: 10.5 +/- 1.34 ng/ml). It counts as functional.
The subject of data set [7] is Mus musculus. Kind of data set: Anti inflammatory in CD-1 mouse assessed as reduction in zymosan-induced inflammatory cell infiltration by measuring inflammatory cell level in peritoneal exudates at 10 mg/kg, ip preincubated for 30 mins followed by zymosan addition measured after 4 hrs […] (reference value: 7.3 +/- 0.72 10^6). It counts as functional.

Data set [8] relates to Mus musculus. Description: Anti inflammatory activity in CD-1 mouse assessed as reduction in zymosan-induced LTC4 level in peritoneal exudates at 10 mg/kg, ip preincubated for 30 mins followed by zymosan addition measured after 30 mins by enzyme immunoassay relative to control. It counts as functional. Further details: scale not given: the % may be the effect or the level left.

In data set [9] the test system is Mus musculus. Kind of data set: Anti inflammatory in CD-1 mouse assessed as reduction in zymosan-induced inflammatory cell infiltration level in peritoneal exudates at 10 mg/kg, ip preincubated for 30 mins followed by zymosan addition measured after 4 hr relative to control. It counts as functional. More on the design: scale not given: the % may be the effect or the level left.

In data set [10] the target is T3, Polyunsaturated fatty acid 5-lipoxygenase (Homo sapiens). Kind of data set: Reversible inhibition of human recombinant 5-LO expressed in Escherichia coli MV1190 using arachidonic acid as substrate preincubated for 15 mins followed by 10 fold dilution measured after 10 mins by RP-HPLC analysis. The gist of the method:
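Semipurified recombinant human 5-LO in the cell-free assay (2 mM CaCl2, 20 μM AA, 10 min at 37 °C, RP-HPLC read-out). Reversibility tested by wash-out using 10-fold dilution. Means ± SEM, n = 3–4.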

The test system of data set [11] is Mus musculus. Description: Anti inflammatory activity in CD-1 mouse assessed as reduction in zymosan-induced PGE2 by measuring PGE2 level in peritoneal exudates at 5 mg/kg, ip preincubated for 30 mins followed by zymosan addition measured after 30 mins by enzyme immunoassay (reference value: 10.5 +/- 1.34 ng/ml). It counts as functional.
Data set [12] relates to Mus musculus. Kind of data set: Anti inflammatory in CD-1 mouse assessed as reduction in zymosan-induced inflammatory cell infiltration by measuring inflammatory cell level in peritoneal exudates at 5 mg/kg, ip preincubated for 30 mins followed by zymosan addition measured after 4 hrs […] (reference value: 7.3 +/- 0.72 10^6). It counts as functional.

Turning to `CC(=O)c1c(O)c(C/C=C(/C)CCC=C(C)C)c(O)c(C(CC(C)C)c2c(O)c(C/C=C(\C)CCC=C(C)C)c(O)c(C(C)=O)c2O)c1O` (configuration not stated), the IC50 is 3.6 µM in data set [1], over 10 µM in [2] and 5.34 µM on Prostaglandin E synthase. For the same molecule, the Activity result with Neutrophil is “Non-Toxic”; in data set [3] it was under 50%.

Regarding `COc1c(CC=C(C)C)c(O)c(C(CC(C)C)c2c(O)c3c(c(C(C)=O)c2O)OC(C)(C)C=C3)c(O)c1C(C)=O` (configuration not stated), the IC50 in data set [1] was 6 µM; in data set [2] it was over 10 µM; at Prostaglandin E synthase, 4.2 µM. In addition, the Activity entry in the data set with Neutrophil was “Non-Toxic”; in data set [3] it was under 50%.

In the case of `CC(=O)c1c(O)cc(O)c(C/C=C(\C)CCC=C(C)C)c1O`, the Activity with Mus musculus [4] was 57.3 ng/mL; in the data set with Mus musculus [6], 11.3 ng/mL; with Mus musculus [7] it was 5 ×10⁶ No_unit; in the data set with Mus musculus [8] it was 38%; in the data set with Mus musculus [9], 32%; in the data set with Neutrophil it was “Non-Toxic”. In addition, in [3], the Activity is under 50%. Moreover, the inhibition entry in data set [5] was “inactive”. Further, the IC50 in data set [1] is 1 µM; in data set [2] it was 1.4 µM; at Prostaglandin E synthase it was 3.5 µM. The inhibition entry in data set [10] is “Active”.

Turning to `COc1c(CC=C(C)C)c(O)c(C(CC(C)C)c2c(O)c3c(c(C(C)=O)c2O)OC(C(C)(C)O)C3)c(O)c1C(C)=O` (configuration not stated), the results for the IC50 (in data set [1]; in data set [2]; on Prostaglandin E synthase) were over 10 µM, 4.5 µM and 1.1 µM, respectively. Moreover, the Activity result with Neutrophil is “Non-Toxic”; in [3], under 50%.

On to `COc1ccc2c(c1)c(CC(=O)O)c(C)n2C(=O)c1ccc(Cl)cc1` [INDOMETHACIN], for which the Activity with Mus musculus [11] was determined as 3.52 ng/mL; in the data set on Mus musculus [12], 2.08 ×10⁶ No_unit.

`CC(=O)c1c(O)cc(O)c(C(CC(C)C)c2c(O)cc(O)c(C(C)=O)c2O)c1O`: the IC50 was determined as 1.7 µM in data set [1], 6.3 µM in [2] and 1 µM at Prostaglandin E synthase. Besides, the Activity result in the data set on Neutrophil was “Non-Toxic”; in data set [3] it was under 50%.

In the case of `C=C(C)[C@@H](O)Cc1c(O)c(C(C)=O)c(O)c(C(CC(C)C)c2c(O)c(CC=C(C)C)c(OC)c(C(C)=O)c2O)c1O` (some centres not stated), the IC50 in data set [1] is 2.5 µM; in [2], 6.3 µM; at Prostaglandin E synthase, 1.1 µM. Also, the results for the Activity entry (in the data set with Neutrophil; in [3]) were “Non-Toxic” and under 50%, respectively.

Regarding `CC(=O)c1c(O)c(CC=C(C)C)c(O)c(C(CC(C)C)c2c(O)c(CC=C(C)C)c(O)c(C(C)=O)c2O)c1O`, the IC50 (in data set [1]; in data set [2]; at Prostaglandin E synthase) was over 10 µM throughout. Besides, the Activity result in the data set on Neutrophil was “Non-Toxic”; in [3], over 50%.

For the molecule `C=C(C)C1Cc2c(O)c(C(CC(C)C)c3c(O)c4c(c(C(C)=O)c3O)OC(C(=C)C)C4)c(O)c(C(C)=O)c2O1` (configuration not stated), the IC50 in data set [1] was over 10 µM; in [2], 5 µM; at Prostaglandin E synthase, over 10 µM. Further, the figures for the Activity entry (in the data set on Neutrophil; in data set [3]) were “Non-Toxic” and under 50%, respectively.

As for `CC(=O)c1c(O)c(C(CC(C)C)c2c(O)c3c(c(C(C)=O)c2O)OC(C)(C)C=C3)c(O)c2c1OC(C)(C)C=C2`, the IC50 was 2.4 µM in data set [1], over 10 µM in data set [2] and 1.2 µM on Prostaglandin E synthase. For the same molecule, the Activity entry with Neutrophil is “Non-Toxic”; in data set [3], under 50%.

Take `COc1c(CC=C(C)C)c(O)c(C(CC(C)C)c2c(O)c3c(c(C(C)=O)c2O)OC(C)(C)C(O)C3)c(O)c1C(C)=O` (configuration not stated): the IC50 was 7.3 µM in [1], 5.3 µM in data set [2] and 2.7 µM on Prostaglandin E synthase. The figures for the Activity entry (with Neutrophil; in data set [3]) were “Non-Toxic” and under 50%, respectively.

Consider `CC(=O)c1c(O)cc(O)c(CC=C(C)C)c1O`, for which, on Prostaglandin E synthase, the IC50 was over 10 µM. In the data set on Neutrophil, the Activity entry was “Non-Toxic”.

For `COc1c(CC=C(C)C)c(O)c(C(CC(C)C)c2c(O)c(C(C)=O)c(O)c3c2OC(C)(C)C(O)C3)c(O)c1C(C)=O` (configuration not stated), the IC50 was 2 µM in data set [1], 5 µM in data set [2] and 1.9 µM at Prostaglandin E synthase. Also, the figures for the Activity result (with Neutrophil; in data set [3]) were “Non-Toxic” and under 50%, respectively.

Regarding `COc1c(CC=C(C)C)c(O)c(C(CC(C)C)c2c(O)c(CC=C(C)C)c(O)c(C(C)=O)c2O)c(O)c1C(C)=O` (configuration not stated), the IC50 in data set [1] came out at 2.7 µM; in data set [2] it was 2.3 µM; on Prostaglandin E synthase it was 1.1 µM. Moreover, the Activity result in the data set on Neutrophil is “Non-Toxic”; in data set [3], under 50%.

In the case of `COc1c(CC=C(C)C)c(O)c(C(CC(C)C)c2c(O)c(C(C)=O)c(O)c3c2OC(C(C)(C)O)C3)c(O)c1C(C)=O` (configuration not stated) [ACROFOLIONE A], the IC50 in data set [1] was 5.3 µM; in data set [2], 7.3 µM; at Prostaglandin E synthase, 1.3 µM. Besides, the Activity entry was “Non-Toxic” in the data set with Neutrophil and under 50% in data set [3].

Consider `CC(c1cc2ccccc2s1)N(O)C(N)=O` (configuration not stated) [ZILEUTON], for which, in the data set with Mus musculus [4], the Activity came out at 65 ng/mL.

The IC50 is the concentration that gives 50% inhibition.
